Measured values from ChEMBL document CHEMBL4138261, “SAR Studies of Indole-5-propanoic Acid Derivatives To Develop Novel GPR40 Agonists” (ACS Med Chem Lett, 2017).
Activity calls are given as the source filed them.

Assays:
[1] = target: Free fatty acid receptor 1 (Homo sapiens, UniProt O14842); assay: Agonist activity at human GPR40 expressed in CHO cells after 24 hrs by NFAT-luciferase reporter gene assay; type: functional, cell-based
[2] = target: T1, Peroxisome proliferator-activated receptor gamma (Homo sapiens) (UniProt P37231); assay: Transactivation of human PPARgamma expressed in CHO cells at 10 uM after 24 hrs by luciferase reporter gene assay relative to rosiglitazone; type: cell-based
T1 sequence (whole entry): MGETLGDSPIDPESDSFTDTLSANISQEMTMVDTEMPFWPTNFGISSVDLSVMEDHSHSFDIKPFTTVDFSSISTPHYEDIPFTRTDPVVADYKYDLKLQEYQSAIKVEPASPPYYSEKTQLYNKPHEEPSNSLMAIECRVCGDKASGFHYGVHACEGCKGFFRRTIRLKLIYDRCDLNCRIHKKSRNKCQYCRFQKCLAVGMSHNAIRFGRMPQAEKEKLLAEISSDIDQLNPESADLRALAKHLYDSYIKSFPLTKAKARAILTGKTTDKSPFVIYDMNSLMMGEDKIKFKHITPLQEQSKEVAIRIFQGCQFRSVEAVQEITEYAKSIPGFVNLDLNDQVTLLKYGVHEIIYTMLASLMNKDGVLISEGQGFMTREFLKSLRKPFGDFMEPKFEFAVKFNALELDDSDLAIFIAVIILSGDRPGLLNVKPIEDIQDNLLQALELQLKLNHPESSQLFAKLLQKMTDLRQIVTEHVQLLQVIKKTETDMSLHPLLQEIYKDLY
Method in brief: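 Luciferase reporter transactivation assay for PPARγ; compounds tested at 10 μM; activity expressed as percent of 1 μM rosiglitazone; no activity defined as >25 μM.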

[3] = target: T2, Peroxisome proliferator-activated receptor gamma (Homo sapiens, UniProt P37231); assay: Transactivation of human PPARgamma expressed in CHO cells after 24 hrs by luciferase reporter gene assay; type: cell-based
T2 sequence (P37231 whole entry): T1 sequence (whole entry)

[4] = target: Free fatty acid receptor 1 (Mus musculus) (UniProt Q76JU9); assay: Agonist activity at GPR40 in mouse MIN6 cells assessed as increase in 17 mM glucose-stimulated insulin secretion at 1 and 10 uM after 2 hrs by ELISA relative to glucose; type: functional, cell-based
Sequence of Free fatty acid receptor 1 (Mus musculus) (Q76JU9 whole entry): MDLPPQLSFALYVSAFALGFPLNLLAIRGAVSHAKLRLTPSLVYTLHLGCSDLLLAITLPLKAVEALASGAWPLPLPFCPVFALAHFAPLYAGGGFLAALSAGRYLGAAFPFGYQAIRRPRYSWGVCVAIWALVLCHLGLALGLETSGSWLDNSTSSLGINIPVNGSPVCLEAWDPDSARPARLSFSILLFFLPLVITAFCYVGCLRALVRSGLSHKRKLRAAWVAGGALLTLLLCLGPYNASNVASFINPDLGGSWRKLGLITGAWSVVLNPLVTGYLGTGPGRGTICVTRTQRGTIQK
Method in brief: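 GSIS in MIN6 insulinoma cells stimulated with 17 mM glucose; insulin secretion compared with 17 mM glucose alone by Student's test (*p ≤ 0.05, **p ≤ 0.025, ***p ≤ 0.01).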

[5] = Intrinsic clearance in human liver microsomes at 1 uM after 30 mins in presence of NADPH by UPLC-MS analysis; type: ADME, microsome; settings: 0.5 h
Method in brief: (§1)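 Liver microsomal stability; intrinsic clearance reported in μL/min/mg.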

[6] = Intrinsic clearance in CD-1 mouse liver microsomes at 1 uM after 30 mins in presence of NADPH by UPLC-MS analysis; type: ADME, microsome; settings: 0.5 h; method in brief: as §1

Sequence of Free fatty acid receptor 1 (O14842 whole entry): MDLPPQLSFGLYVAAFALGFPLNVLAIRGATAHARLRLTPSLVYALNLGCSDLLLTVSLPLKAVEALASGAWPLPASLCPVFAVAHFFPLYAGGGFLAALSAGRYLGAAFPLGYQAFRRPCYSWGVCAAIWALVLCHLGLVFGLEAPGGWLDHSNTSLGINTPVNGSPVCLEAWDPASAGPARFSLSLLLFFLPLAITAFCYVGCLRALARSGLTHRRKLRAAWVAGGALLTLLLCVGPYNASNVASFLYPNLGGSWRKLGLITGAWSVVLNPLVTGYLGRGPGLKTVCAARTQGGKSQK

Row | Compound | EC50 [1] | Activity [2] | also measured
1 | CCc1ccccc1-c1cc2cc(CCC(=O)O)ccc2[nH]1 | 1800 nM | 7% | 
2 | COc1ccccc1-c1cc2cc(CCC(=O)O)ccc2[nH]1 | > 25000 nM | 0% | 
3 | Cc1cccc(-c2cc3cc(CCC(=O)O)ccc3[nH]2)c1 | > 25000 nM | 8% | 
4 | O=C(O)CCc1ccc2[nH]c(-c3ccccc3OC(F)(F)F)cc2c1 | 1020 nM | 2% | 
5 | O=C(O)CCc1ccc(NCc2cccc(Oc3ccccc3)c2)cc1 [GW9508] | 50 nM |  | 
6 | O=C(O)CCc1ccc2[nH]c(-c3ccccc3F)cc2c1 | 1210 nM | 3% | 
7 | Cc1cc(OCCCS(C)(=O)=O)cc(C)c1-c1cccc(COc2ccc3c(c2)OC[C@H]3CC(=O)O)c1 |  |  | fold change (FC) [4]: 1.7
8 | Cn1c(-c2cccc(Cl)c2)cc2cc(CCC(=O)O)ccc21 | > 10000 nM |  | 
9 | O=C(O)CCc1ccc2[nH]c(-c3ccc(Cl)cc3)cc2c1 | 778 nM | 1% | 
10 | O=C(O)CCc1ccc2[nH]c(-c3ccccc3)cc2c1 | > 25000 nM | 14% | Activity [4]: inactive
11 | O=C(O)CCc1ccc2[nH]c(-c3cccc(Cl)c3)cc2c1 | 37.8 nM | 101% | EC50 [3]: 2.4 µM; CLH [5]: 4.3 µL/min; CLH [6]: 11.3 µL/min; fold change (FC) [4]: 1.7

More lines, main results first:

Row | EC50 [1] | Activity [2] | Compound | also measured
12 | 1800 nM | 56% | O=C(O)CCc1ccc2[nH]c(-c3cccc(Br)c3)cc2c1 | EC50 [3]: 236 µM
13 | > 10000 nM |  | Cn1c(-c2ccccc2Br)cc2cc(CCC(=O)O)ccc21 | 
14 | 1310 nM | 8% | O=C(O)CCc1ccc2[nH]c(-c3ccccc3C(F)(F)F)cc2c1 | 
15 | > 25000 nM | 5% | COc1ccc(-c2cc3cc(CCC(=O)O)ccc3[nH]2)cc1 | 
16 | 54.6 to 58.6 nM | 1% | O=C(O)CCc1ccc2[nH]c(-c3ccccc3Cl)cc2c1 | CLH [5]: 9.2 µL/min; CLH [6]: 14.3 µL/min; fold change (FC) [4]: 1.4
17 | 9.4 nM | 4% | O=C(O)CCc1ccc2[nH]c(-c3ccccc3Br)cc2c1 | CLH [5]: 7.1 µL/min; CLH [6]: 10.4 µL/min; fold change (FC) [4]: 1.6
18 | 447 nM | 4% | Cc1ccccc1-c1cc2cc(CCC(=O)O)ccc2[nH]1 | 
19 | > 10000 nM |  | Cn1c(-c2ccc(Cl)cc2)cc2cc(CCC(=O)O)ccc21 | 
20 | > 25000 nM | 64% | Cc1ncccc1-c1cc2cc(CCC(=O)O)ccc2[nH]1 | EC50 [3]: 56.9 µM
21 | > 25000 nM | 5% | COc1cccc(-c2cc3cc(CCC(=O)O)ccc3[nH]2)c1 | 
22 | > 25000 nM | 4% | Cc1ccc(-c2cc3cc(CCC(=O)O)ccc3[nH]2)cc1 | 
23 | > 25000 nM | 2% | CC(C)c1ccccc1-c1cc2cc(CCC(=O)O)ccc2[nH]1 | 
